Laboratory results published in ChEMBL document CHEMBL3414491, “Synthesis and antitumor activities evaluation of m-(4-morpholinoquinazolin-2-yl)benzamides in vitro and in vivo” (Eur J Med Chem, 2015).
Activity calls are given as the source filed them. The rule behind the calls is not given here.

Legend:
[1] = Antiproliferative activity against human HCT116 cells after 72 hrs by MTT assay; type: functional, cell-based; details: HCT-116, 72 h
Method in brief: (§1)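 MTT: cells seeded at 1500–4000 per well, grown 24 h, then given serial dilutions (1% DMSO final) for 72 h at 37 °C. MTT was added for 4 h, formazan dissolved in DMSO and absorbance read at 490 nm. Three separate experiments in triplicate; IC50 is the concentration giving 50% cell death versus control.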

MCF7 = test: Antiproliferative activity against human MCF7 cells after 72 hrs by MTT assay; type: functional, cell-based; details: MCF7, 72 h; method in brief: as §1
A549 = test: Antiproliferative activity against human A549 cells after 72 hrs by MTT assay; type: functional, cell-based; details: A549, 72 h; method in brief: as §1
[2] = Antiproliferative activity against human U87MG cells after 72 hrs by MTT assay; type: functional, cell-based, U-87MG ATCC; details: U-87 MG; method in brief: as §1
[3] = Inhibition of PI3K-mediated PI3K/Akt/mTOR pathway in human HCT116 cells assessed as reduction in Akt Ser473 phosphorylation at 10 uM incubated for 1 hr by Western blot method; type: cell-based; details: HCT-116
Method in brief: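 HCT-116 cells were seeded at 5 × 10⁵ per well and grown 16 h at 37 °C, then exposed to 10 µM for 1 h; vehicle control was 0.5% DMSO. Lysates were normalised by BCA, run on 10% SDS-PAGE, transferred to nitrocellulose and probed for AKT and p-Ser473 AKT, with β-actin as loading control. Detection was by chemiluminescence; bands were quantified densitometrically.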

[4] = target: PI3-kinase p110-alpha/p85-alpha (Homo sapiens, UniProt P42336); test: Inhibition of p110alpha/p85alpha (unknown origin) using L-alpha-phosphatidylinositol incubated for 40 mins by ADP depletion detection based luciferase assay; type: protein-complex assay
PI3K p110 beta/p85 alpha = PI3K p110 beta/p85 alpha (Homo sapiens, UniProt P42338); test: Inhibition of p110beta/p85alpha (unknown origin) using L-alpha-phosphatidylinositol incubated for 40 mins by ADP depletion detection based luciferase assay; type: protein-complex assay
[5] = target: PI3-kinase p110-delta/p85-alpha (Homo sapiens, UniProt O00329); test: Inhibition of p110delta/p85alpha (unknown origin) using L-alpha-phosphatidylinositol incubated for 40 mins by ADP depletion detection based luciferase assay; type: protein-complex assay
[6] = target: PI3-kinase subunit gamma/Phosphoinositide 3-kinase regulatory subunit 5 (Homo sapiens, UniProt P48736); test: Inhibition of p110gamma/PIK3R5 (unknown origin) using L-alpha-phosphatidylinositol incubated for 40 mins by ADP depletion detection based luciferase assay; type: protein-complex assay

Sequence of PI3-kinase p110-alpha/p85-alpha (P27986 whole entry): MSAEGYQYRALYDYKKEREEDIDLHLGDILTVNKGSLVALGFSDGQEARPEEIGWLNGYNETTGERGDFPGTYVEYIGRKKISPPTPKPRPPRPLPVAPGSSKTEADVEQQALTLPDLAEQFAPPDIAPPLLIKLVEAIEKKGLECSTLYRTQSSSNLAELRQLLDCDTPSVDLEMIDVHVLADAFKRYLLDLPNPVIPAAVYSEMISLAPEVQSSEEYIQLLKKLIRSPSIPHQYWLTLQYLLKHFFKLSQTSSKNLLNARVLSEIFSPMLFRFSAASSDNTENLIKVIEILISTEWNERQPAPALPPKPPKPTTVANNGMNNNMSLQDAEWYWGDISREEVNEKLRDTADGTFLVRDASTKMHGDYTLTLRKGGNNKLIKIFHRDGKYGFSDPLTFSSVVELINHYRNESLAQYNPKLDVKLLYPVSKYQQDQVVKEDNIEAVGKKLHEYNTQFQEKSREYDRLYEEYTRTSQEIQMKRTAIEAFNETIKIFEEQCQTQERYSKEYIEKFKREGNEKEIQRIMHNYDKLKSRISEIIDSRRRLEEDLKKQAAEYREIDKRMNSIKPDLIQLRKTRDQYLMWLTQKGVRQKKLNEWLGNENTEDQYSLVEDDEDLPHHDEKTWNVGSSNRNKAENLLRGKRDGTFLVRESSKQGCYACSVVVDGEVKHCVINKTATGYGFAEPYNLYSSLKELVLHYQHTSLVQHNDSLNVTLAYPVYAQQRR
Sequence of PI3-kinase p110-alpha/p85-alpha (P42336 whole entry): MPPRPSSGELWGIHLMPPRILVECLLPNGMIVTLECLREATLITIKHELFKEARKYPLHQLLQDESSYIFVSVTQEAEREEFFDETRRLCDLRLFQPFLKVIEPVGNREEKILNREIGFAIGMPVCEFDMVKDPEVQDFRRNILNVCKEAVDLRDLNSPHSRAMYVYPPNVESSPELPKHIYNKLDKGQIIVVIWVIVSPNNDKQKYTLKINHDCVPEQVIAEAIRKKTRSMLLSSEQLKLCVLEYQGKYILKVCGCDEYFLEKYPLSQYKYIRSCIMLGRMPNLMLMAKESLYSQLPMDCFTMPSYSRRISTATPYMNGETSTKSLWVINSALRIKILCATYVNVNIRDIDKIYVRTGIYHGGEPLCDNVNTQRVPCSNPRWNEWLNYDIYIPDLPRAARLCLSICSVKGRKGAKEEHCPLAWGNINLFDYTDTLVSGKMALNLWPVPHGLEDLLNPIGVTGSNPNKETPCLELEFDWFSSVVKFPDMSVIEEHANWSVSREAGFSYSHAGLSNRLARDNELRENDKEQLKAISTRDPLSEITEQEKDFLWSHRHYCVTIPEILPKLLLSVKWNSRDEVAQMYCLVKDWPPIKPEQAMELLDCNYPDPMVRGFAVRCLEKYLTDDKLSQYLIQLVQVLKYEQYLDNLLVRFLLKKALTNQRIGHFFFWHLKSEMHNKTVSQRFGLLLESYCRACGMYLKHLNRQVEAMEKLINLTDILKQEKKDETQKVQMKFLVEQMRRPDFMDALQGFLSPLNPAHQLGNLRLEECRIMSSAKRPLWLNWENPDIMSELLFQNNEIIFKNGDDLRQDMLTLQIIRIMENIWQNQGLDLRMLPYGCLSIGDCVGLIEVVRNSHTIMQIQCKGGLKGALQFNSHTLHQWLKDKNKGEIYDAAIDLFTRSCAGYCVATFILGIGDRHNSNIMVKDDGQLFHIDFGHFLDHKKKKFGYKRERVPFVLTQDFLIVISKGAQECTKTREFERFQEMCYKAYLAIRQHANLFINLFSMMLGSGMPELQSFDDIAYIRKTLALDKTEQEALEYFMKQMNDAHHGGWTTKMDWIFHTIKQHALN
Sequence of PI3K p110 beta/p85 alpha (P27986 whole entry): as the sequence (P27986 whole entry) above
Sequence of PI3K p110 beta/p85 alpha (P42338 whole entry): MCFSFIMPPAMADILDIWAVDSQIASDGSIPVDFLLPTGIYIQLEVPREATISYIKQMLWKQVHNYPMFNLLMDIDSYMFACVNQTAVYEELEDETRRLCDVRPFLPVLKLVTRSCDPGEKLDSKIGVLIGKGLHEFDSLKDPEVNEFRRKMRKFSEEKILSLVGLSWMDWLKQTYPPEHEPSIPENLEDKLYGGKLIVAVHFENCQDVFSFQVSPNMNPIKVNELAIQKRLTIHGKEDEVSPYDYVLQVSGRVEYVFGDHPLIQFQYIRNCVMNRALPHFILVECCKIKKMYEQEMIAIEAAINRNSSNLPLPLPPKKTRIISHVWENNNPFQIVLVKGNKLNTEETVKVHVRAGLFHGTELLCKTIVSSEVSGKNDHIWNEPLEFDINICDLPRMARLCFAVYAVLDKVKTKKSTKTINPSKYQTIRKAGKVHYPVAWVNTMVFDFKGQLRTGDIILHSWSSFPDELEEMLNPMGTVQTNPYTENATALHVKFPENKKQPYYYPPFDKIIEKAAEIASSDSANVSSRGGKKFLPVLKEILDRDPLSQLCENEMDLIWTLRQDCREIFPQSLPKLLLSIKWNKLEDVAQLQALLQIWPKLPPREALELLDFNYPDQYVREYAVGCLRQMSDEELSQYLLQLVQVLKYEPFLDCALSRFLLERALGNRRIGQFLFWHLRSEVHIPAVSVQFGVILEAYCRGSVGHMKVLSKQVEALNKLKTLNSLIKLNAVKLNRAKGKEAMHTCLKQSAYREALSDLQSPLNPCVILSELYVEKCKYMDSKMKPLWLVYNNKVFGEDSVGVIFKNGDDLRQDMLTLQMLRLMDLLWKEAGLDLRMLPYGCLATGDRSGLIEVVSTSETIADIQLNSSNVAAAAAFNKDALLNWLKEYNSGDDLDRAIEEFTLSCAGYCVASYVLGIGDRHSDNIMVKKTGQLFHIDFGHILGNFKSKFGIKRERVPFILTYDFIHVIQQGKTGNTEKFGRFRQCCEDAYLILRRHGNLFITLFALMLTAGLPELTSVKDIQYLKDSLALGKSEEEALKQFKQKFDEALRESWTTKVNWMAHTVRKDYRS
Sequence of PI3-kinase p110-delta/p85-alpha (P27986 whole entry): as the sequence (P27986 whole entry) above
Sequence of PI3-kinase p110-delta/p85-alpha (O00329 whole entry): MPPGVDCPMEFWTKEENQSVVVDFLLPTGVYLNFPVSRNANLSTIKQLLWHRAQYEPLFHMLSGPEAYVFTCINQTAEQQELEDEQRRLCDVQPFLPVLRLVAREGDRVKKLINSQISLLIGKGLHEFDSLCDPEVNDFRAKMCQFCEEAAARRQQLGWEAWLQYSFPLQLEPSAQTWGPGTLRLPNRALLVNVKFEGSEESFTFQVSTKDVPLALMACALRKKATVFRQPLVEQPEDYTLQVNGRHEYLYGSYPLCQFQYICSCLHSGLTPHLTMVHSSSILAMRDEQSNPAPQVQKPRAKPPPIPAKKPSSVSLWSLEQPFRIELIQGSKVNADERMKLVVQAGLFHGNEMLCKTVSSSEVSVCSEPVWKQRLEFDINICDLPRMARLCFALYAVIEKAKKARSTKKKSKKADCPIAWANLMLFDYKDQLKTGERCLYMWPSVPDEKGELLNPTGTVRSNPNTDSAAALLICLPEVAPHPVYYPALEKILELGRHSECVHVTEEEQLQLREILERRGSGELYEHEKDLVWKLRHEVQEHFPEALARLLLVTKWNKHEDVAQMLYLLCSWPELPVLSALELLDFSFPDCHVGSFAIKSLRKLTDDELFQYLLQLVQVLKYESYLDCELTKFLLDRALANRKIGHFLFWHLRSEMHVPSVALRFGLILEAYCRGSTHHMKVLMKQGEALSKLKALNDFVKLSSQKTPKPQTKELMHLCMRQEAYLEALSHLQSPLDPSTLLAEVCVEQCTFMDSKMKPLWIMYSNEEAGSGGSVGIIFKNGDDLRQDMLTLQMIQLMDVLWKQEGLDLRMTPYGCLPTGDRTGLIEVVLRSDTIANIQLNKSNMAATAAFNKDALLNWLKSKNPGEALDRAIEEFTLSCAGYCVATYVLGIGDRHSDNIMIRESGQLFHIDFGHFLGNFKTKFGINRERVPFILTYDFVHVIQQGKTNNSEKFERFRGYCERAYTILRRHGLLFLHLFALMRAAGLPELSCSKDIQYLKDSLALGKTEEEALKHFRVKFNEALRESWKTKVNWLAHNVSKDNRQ

SMILES | IC50 [1] | IC50 (MCF7) | IC50 (A549) | IC50 [2] | inhibition [3] | IC50 [4] | IC50 (PI3K p110 beta/p85 alpha) | IC50 [5] | IC50 [6]
COc1cc2nc(-c3ccc(C(N)=O)cc3)nc(N3CCOCC3)c2cc1OC | 1.25 µM | 4.6 µM |  |  |  |  |  |  | 
COc1cc2nc(-c3ccc(OC)c(C(N)=O)c3)nc(N3CCOCC3)c2cc1OC | 0.47 µM | 1.22 µM | 9.63 µM | 1.9 µM |  |  |  |  | 
CNC(=O)COc1cc2nc(-c3cc(OC)cc(C(N)=O)c3)nc(N3CCOCC3)c2cc1OC | 21.7 µM | 14.9 µM |  |  |  |  |  |  | 
COc1cc2nc(-c3cnc(N)nc3)nc(N3CCOCC3)c2cc1OC | 0.42 µM | 1.38 µM | 3.21 µM | 5 µM |  |  |  |  | 
COc1cc2nc(-c3cccc(NC(C)=O)c3)nc(N3CCOCC3)c2cc1OC | 1.42 µM | 3.49 µM |  |  |  |  |  |  | 
COc1cc(C(N)=O)cc(-c2nc(N3CCOCC3)c3cc(OC)c(OCCN4CCCC4)cc3n2)c1 | 0.81 µM | 1.01 µM | 9.37 µM | 2.45 µM |  |  |  |  | 
COCCOc1cc2c(N3CCOCC3)nc(-c3cc(OC)cc(C(N)=O)c3)nc2cc1OC | 0.89 µM | 5.19 µM |  |  |  |  |  |  | 
COCCOc1cc2nc(-c3cc(OC)cc(C(N)=O)c3)nc(N3CCOCC3)c2cc1OCCOC | 9.04 µM | 7.52 µM |  |  |  |  |  |  | 
CS(=O)(=O)N1CCN(Cc2cc3nc(-c4cccc5[nH]ncc45)nc(N4CCOCC4)c3s2)CC1 [PICTILISIB] | 0.37 µM | 1.09 µM | 2.28 µM | 1.24 µM | Active |  |  |  | 
COc1cc2nc(-c3cccc(C(N)=O)c3)nc(N3CCOCC3)c2cc1OC | 0.9 µM | 2.14 µM | 26.1 µM | 1.57 µM |  |  |  |  | 
COc1cc2nc(-c3cccc(C(=O)N(C)C)c3)nc(N3CCOCC3)c2cc1OC | 4.73 µM | 5.01 µM |  |  |  |  |  |  | 
COc1cc2nc(-c3cc(O)cc(C(N)=O)c3)nc(N3CCOCC3)c2cc1OC | 0.88 µM | 2.64 µM | 17.2 µM | 1.84 µM |  | 0.053 µM | 0.454 µM | 0.26 µM | 0.394 µM
COc1cc(C(N)=O)cc(-c2nc(N3CCOCC3)c3cc(OC)c(OCC(=O)N4CCOCC4)cc3n2)c1 | 6.48 µM | 24.4 µM |  |  |  |  |  |  | 
COc1cc2nc(-c3cc(C(N)=O)cc(C(F)(F)F)c3)nc(N3CCOCC3)c2cc1OC | 0.71 µM | 2.03 µM | 4.75 µM | 1.19 µM |  |  |  |  | 
COc1cc(C(N)=O)cc(-c2nc(N3CCOCC3)c3cc(OC)c(OCC(=O)N4CCN(C)CC4)cc3n2)c1 | 9.44 µM | 18.7 µM |  |  |  |  |  |  | 
